Test results as given in ChEMBL document CHEMBL1687913, “Structure-activity relationship, conformational and biological studies of temporin L analogues” (J Med Chem, 2011).
In brackets after ≈: the same amount, converted by molar mass. Where a SMILES comes first, the peptide text is derived from it. [ ]: non-standard residue; d: D form. Orn = NCCC[C@H](N)C(=O)O

Assays:
Pseudomonas aeruginosa [1] = assay: Antibacterial activity against Pseudomonas aeruginosa ATCC 15692 after 18 to 20 hrs by microbroth dilution method; type: functional
Summary of the method: (§1)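 CLSI microbroth dilution, adapted. Mid-log bacteria, 2 × 10^6 CFU/mL in Mueller-Hinton broth, mixed 1:1 with MH broth holding peptide in serial 2-fold dilutions in 20% ethanol (0.75-48 μM). Incubated 18-20 h at 37 °C; growth read as A600. MIC is the lowest concentration giving 100% growth inhibition.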

Acinetobacter junii = assay: Antibacterial activity against […] Acinetobacter junii RT-4 after 18 to 20 hrs by microbroth dilution method; type: functional; summary of the method: as §1
Escherichia coli [2] = assay: Antibacterial activity against Escherichia coli D21 after 18 to 20 hrs by microbroth dilution method; type: functional; summary of the method: as §1
[3] = tested on: Staphylococcus epidermidis; assay: Antibacterial activity against Staphylococcus epidermidis ATCC 12228 after 18 to 20 hrs by microbroth dilution method; type: functional; summary of the method: as §1
[4] = Toxicity in human erythrocytes assessed as hemolysis at 12 uM after 40 mins; type: cell-based, Erythrocyte; conditions: read-out: Activity
Summary of the method: (§2)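 Human red blood cells suspended in 0.9% (w/v) NaCl and incubated 40 min at 37 °C with gentle mixing with serial 2-fold peptide dilutions (peptide predissolved in 20% ethanol). Spun 5 min at 900g; supernatant read at 415 nm. Cells lysed in distilled water set the 100% lysis reference.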

[5] = Toxicity in human erythrocytes assessed as hemolysis at 6 uM after 40 mins; type: cell-based, Erythrocyte; conditions: read-out: Activity; summary of the method: as §2
[6] = tested on: Yersinia pseudotuberculosis; assay: Antibacterial activity against Yersinia pseudotuberculosis YPIII after 18 to 20 hrs by microbroth dilution method; type: functional
Summary of the method: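 Broth microdilution adapted from CLSI. Mid-log bacteria at 2 × 10^6 CFU/mL in Mueller-Hinton broth were mixed 1:1 with MH broth containing peptide in serial 2-fold dilutions (peptide in 20% ethanol), 0.75-48 μM. Plates were incubated 18-20 h at 37 °C and growth was read as A600. MIC is the concentration giving 100% growth inhibition.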

Escherichia coli [7] = assay: Antibacterial activity against Escherichia coli ATCC 25922 after 18 to 20 hrs by microbroth dilution method; type: functional; summary of the method: as §1
Staphylococcus aureus [8] = assay: Antibacterial activity against Staphylococcus aureus ATCC 25923 after 18 to 20 hrs by microbroth dilution method; type: functional; summary of the method: as §1
Candida albicans = assay: Antifungal activity against Candida albicans ATCC 10231 after 18 to 20 hrs by microbroth dilution method; type: functional
Summary of the method: (§3)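 Yeasts tested by adapted CLSI microbroth dilution in Winge medium. Peptide given in serial 2-fold dilutions (0.75-48 μM, made in 20% ethanol). Incubation 18-20 h at 30 °C, read at A600. MIC taken as the concentration giving complete (100%) growth inhibition.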

Streptococcus pyogenes = assay: Antibacterial activity against Streptococcus pyogenes ATCC 21547 after 18 to 20 hrs by microbroth dilution method; type: functional; summary of the method: as §1
Staphylococcus capitis = assay: Antibacterial activity against Staphylococcus capitis after 18 to 20 hrs by microbroth dilution method; type: functional; summary of the method: as §1
Pseudomonas syringae = assay: Antibacterial activity against Pseudomonas syringae pv tobaci after 18 to 20 hrs by microbroth dilution method; type: functional; summary of the method: as §1
Pseudomonas aeruginosa [9] = assay: Antibacterial activity against Pseudomonas aeruginosa ATCC 27853 after 18 to 20 hrs by microbroth dilution method; type: functional; summary of the method: as §1
Priestia megaterium = assay: Antibacterial activity against Bacillus megaterium Bm11 after 18 to 20 hrs by microbroth dilution method; type: functional; summary of the method: as §1
Saccharomyces cerevisiae = assay: Antifungal activity against Saccharomyces cerevisiae after 18 to 20 hrs by microbroth dilution method; type: functional; summary of the method: as §3
[10] = tested on: Schizosaccharomyces pombe; assay: Antifungal activity against Schizosaccharomyces pombe after 18 to 20 hrs by microbroth dilution method; type: functional; summary of the method: as §3
[11] = Toxicity in human erythrocytes assessed as hemolysis at 24 uM after 40 mins; type: cell-based, Erythrocyte; conditions: read-out: Activity; summary of the method: as §2
[12] = Toxicity in human erythrocytes assessed as hemolysis at 3 uM after 40 mins; type: cell-based, Erythrocyte; conditions: read-out: Activity; summary of the method: as §2
[13] = Toxicity in human erythrocytes assessed as hemolysis at 1.5 uM after 40 mins; type: cell-based, Erythrocyte; conditions: read-out: Activity; summary of the method: as §2
Enterococcus faecalis = assay: Antibacterial activity against Enterococcus faecalis ATCC 29212 after 18 to 20 hrs by microbroth dilution method; type: functional; summary of the method: as §1
Acinetobacter baumannii = assay: Antibacterial activity against Acinetobacter baumannii ATCC 19606 after 18 to 20 hrs by microbroth dilution method; type: functional; summary of the method: as §1
Staphylococcus aureus [14] = assay: Antibacterial activity against Staphylococcus aureus Cowan I after 18 to 20 hrs by microbroth dilution method; type: functional; summary of the method: as §1

Question: With CC(C)C[C@H](NC(=O)[C@H](Cc1c[nH]c2ccccc12)NC(=O)[C@H](CCCNC(=N)N)NC(=O)CNC(=O)[C@H](CC(C)C)NC(=O)[C@H](CC(C)C)NC(=O)[C@H](CCCCN)NC(=O)[C@H](CO)NC(=O)[C@H](CC(C)C)NC(=O)[C@H](Cc1c[nH]c2ccccc12)NC(=O)[C@H](CCC(N)=O)NC(=O)[C@H](CC(C)C)NC(=O)[C@@H](N)CC(C)C)C(N)=O (H-LLQWLSKLLGRWL-NH2) as the molecule, how does the MIC (Pseudomonas aeruginosa [1]) read?
Answer: The MIC was > 48 µM.

Question: And the MIC (Acinetobacter junii)?
Answer: The MIC was 6 µM (≈ 9.75 µg/mL).

Question: What about the MIC (Escherichia coli [2]) of the same molecule?
Answer: Its MIC is > 48 µM.

Question: What about the MIC [3] of the same molecule?
Answer: The MIC was 3 µM (≈ 4.88 µg/mL).

Question: What about the hemolysis at 40 min, 12 µM [4] of the same molecule?
Answer: Its hemolysis at 40 min, 12 µM is 100%.

Question: And the hemolysis at 40 min, 6 µM [5]?
Answer: Its hemolysis at 40 min, 6 µM is 78%.

Question: And the MIC [6]?
Answer: Its MIC is 6 µM (≈ 9.75 µg/mL).

Question: And the MIC (Escherichia coli [7])?
Answer: Its MIC is > 48 µM.

Question: What about the MIC (Staphylococcus aureus [8]) of the same molecule?
Answer: The MIC was 6 µM (≈ 9.75 µg/mL).

Question: And the MIC (Candida albicans)?
Answer: The MIC was 12 µM (≈ 19.5 µg/mL).

Question: And the MIC (Streptococcus pyogenes)?
Answer: Its MIC is 6 µM (≈ 9.75 µg/mL).

Question: What about the MIC (Staphylococcus capitis) of the same molecule?
Answer: Its MIC is 6 µM (≈ 9.75 µg/mL).

Question: What about the MIC (Pseudomonas syringae) of the same molecule?
Answer: Its MIC is 12 µM (≈ 19.5 µg/mL).

Question: What about the MIC (Pseudomonas aeruginosa [9]) of the same molecule?
Answer: The MIC was > 48 µM.

Question: What about the MIC (Priestia megaterium) of the same molecule?
Answer: Its MIC is 3 µM (≈ 4.88 µg/mL).

Question: What about the MIC (Saccharomyces cerevisiae) of the same molecule?
Answer: The MIC was 12 µM (≈ 19.5 µg/mL).

Question: And the MIC [10]?
Answer: Its MIC is 6 µM (≈ 9.75 µg/mL).

Question: What about the hemolysis at 40 min, 24 µM [11] of the same molecule?
Answer: Its hemolysis at 40 min, 24 µM is 100%.

Question: And the hemolysis at 40 min, 3 µM [12]?
Answer: Its hemolysis at 40 min, 3 µM is 13%.

Question: What about the hemolysis at 40 min, 1.5 µM [13] of the same molecule?
Answer: The hemolysis at 40 min, 1.5 µM was 8%.

Question: What about the MIC (Enterococcus faecalis) of the same molecule?
Answer: The MIC was 12 µM (≈ 19.5 µg/mL).

Question: What about the MIC (Acinetobacter baumannii) of the same molecule?
Answer: Its MIC is 6 µM (≈ 9.75 µg/mL).

Question: And the MIC (Staphylococcus aureus [14])?
Answer: The MIC was 6 µM (≈ 9.75 µg/mL).

Question: For CC[C@H](C)[C@H](NC(=O)[C@H](CCCN)NC(=O)CNC(=O)[C@H](CC(C)C)NC(=O)[C@H](Cc1ccccc1)NC(=O)[C@H](CCCCN)NC(=O)[C@H](CO)NC(=O)[C@H](Cc1ccccc1)NC(=O)[C@H](Cc1c[nH]c2ccccc12)NC(=O)[C@@H]1CCCN1C(=O)[C@@H](NC(=O)[C@@H](N)Cc1ccccc1)C(C)C)C(=O)N[C@@H](CC(C)C)C(N)=O (H-FVPWFSKFLG[Orn]IL-NH2), which MIC (Pseudomonas aeruginosa [1]) is on record?
Answer: Its MIC is 48 µM (≈ 75.2 µg/mL).

Question: What about the MIC (Acinetobacter junii) of the same molecule?
Answer: The MIC was 6 µM (≈ 9.4 µg/mL).

Question: And the MIC (Escherichia coli [2])?
Answer: The MIC was 24 µM (≈ 37.6 µg/mL).

Question: What about the MIC [3] of the same molecule?
Answer: The MIC was 6 µM (≈ 9.4 µg/mL).

Question: What about the hemolysis at 40 min, 12 µM [4] of the same molecule?
Answer: Its hemolysis at 40 min, 12 µM is 12%.

Question: What about the hemolysis at 40 min, 6 µM [5] of the same molecule?
Answer: The hemolysis at 40 min, 6 µM was 2%.

Question: And the MIC [6]?
Answer: The MIC was 6 µM (≈ 9.4 µg/mL).

Question: And the MIC (Escherichia coli [7])?
Answer: The MIC was 12 µM (≈ 18.8 µg/mL).

Question: What about the MIC (Staphylococcus aureus [8]) of the same molecule?
Answer: The MIC was 12 µM (≈ 18.8 µg/mL).

Question: What about the MIC (Candida albicans) of the same molecule?
Answer: The MIC was 6 µM (≈ 9.4 µg/mL).

Question: And the MIC (Streptococcus pyogenes)?
Answer: Its MIC is 6 µM (≈ 9.4 µg/mL).

Question: What about the MIC (Staphylococcus capitis) of the same molecule?
Answer: Its MIC is 6 µM (≈ 9.4 µg/mL).

Question: And the MIC (Pseudomonas syringae)?
Answer: Its MIC is 12 µM (≈ 18.8 µg/mL).

Question: And the MIC (Pseudomonas aeruginosa [9])?
Answer: Its MIC is 48 µM (≈ 75.2 µg/mL).

Question: And the MIC (Priestia megaterium)?
Answer: Its MIC is 6 µM (≈ 9.4 µg/mL).

Question: What about the MIC (Saccharomyces cerevisiae) of the same molecule?
Answer: The MIC was 6 µM (≈ 9.4 µg/mL).

Question: And the MIC [10]?
Answer: Its MIC is 12 µM (≈ 18.8 µg/mL).

Question: And the hemolysis at 40 min, 24 µM [11]?
Answer: The hemolysis at 40 min, 24 µM was 72%.

Question: What about the hemolysis at 40 min, 3 µM [12] of the same molecule?
Answer: Its hemolysis at 40 min, 3 µM is 1%.

Question: And the hemolysis at 40 min, 1.5 µM [13]?
Answer: Its hemolysis at 40 min, 1.5 µM is 0.7%.

Question: What about the MIC (Enterococcus faecalis) of the same molecule?
Answer: The MIC was 12 µM (≈ 18.8 µg/mL).

Question: And the MIC (Acinetobacter baumannii)?
Answer: Its MIC is 12 µM (≈ 18.8 µg/mL).

Question: And the MIC (Staphylococcus aureus [14])?
Answer: The MIC was 3 µM (≈ 4.7 µg/mL).
